Reference: ChEMBL document CHEMBL1149323, “Synthesis and evaluation of dihydropyrroloquinolines that selectively antagonize P-glycoprotein” (J Med Chem, 2004)
Several values for one entry are separate records, joined by “and”; a condition that tells them apart may be missing. Identical values can stand only once.

Columns and labels:
[1] = biological target: Multidrug resistance-associated protein 1 (Homo sapiens, UniProt P33527); experiment: MRP1 antagonism was determined percentage of MCF-7/VP cells surviving in the absence of vincristine/percentage of MCF-7/VP cells surviving in the presence of vincristine; assay type: functional
Sequence of Multidrug resistance-associated protein 1 (P33527 whole entry): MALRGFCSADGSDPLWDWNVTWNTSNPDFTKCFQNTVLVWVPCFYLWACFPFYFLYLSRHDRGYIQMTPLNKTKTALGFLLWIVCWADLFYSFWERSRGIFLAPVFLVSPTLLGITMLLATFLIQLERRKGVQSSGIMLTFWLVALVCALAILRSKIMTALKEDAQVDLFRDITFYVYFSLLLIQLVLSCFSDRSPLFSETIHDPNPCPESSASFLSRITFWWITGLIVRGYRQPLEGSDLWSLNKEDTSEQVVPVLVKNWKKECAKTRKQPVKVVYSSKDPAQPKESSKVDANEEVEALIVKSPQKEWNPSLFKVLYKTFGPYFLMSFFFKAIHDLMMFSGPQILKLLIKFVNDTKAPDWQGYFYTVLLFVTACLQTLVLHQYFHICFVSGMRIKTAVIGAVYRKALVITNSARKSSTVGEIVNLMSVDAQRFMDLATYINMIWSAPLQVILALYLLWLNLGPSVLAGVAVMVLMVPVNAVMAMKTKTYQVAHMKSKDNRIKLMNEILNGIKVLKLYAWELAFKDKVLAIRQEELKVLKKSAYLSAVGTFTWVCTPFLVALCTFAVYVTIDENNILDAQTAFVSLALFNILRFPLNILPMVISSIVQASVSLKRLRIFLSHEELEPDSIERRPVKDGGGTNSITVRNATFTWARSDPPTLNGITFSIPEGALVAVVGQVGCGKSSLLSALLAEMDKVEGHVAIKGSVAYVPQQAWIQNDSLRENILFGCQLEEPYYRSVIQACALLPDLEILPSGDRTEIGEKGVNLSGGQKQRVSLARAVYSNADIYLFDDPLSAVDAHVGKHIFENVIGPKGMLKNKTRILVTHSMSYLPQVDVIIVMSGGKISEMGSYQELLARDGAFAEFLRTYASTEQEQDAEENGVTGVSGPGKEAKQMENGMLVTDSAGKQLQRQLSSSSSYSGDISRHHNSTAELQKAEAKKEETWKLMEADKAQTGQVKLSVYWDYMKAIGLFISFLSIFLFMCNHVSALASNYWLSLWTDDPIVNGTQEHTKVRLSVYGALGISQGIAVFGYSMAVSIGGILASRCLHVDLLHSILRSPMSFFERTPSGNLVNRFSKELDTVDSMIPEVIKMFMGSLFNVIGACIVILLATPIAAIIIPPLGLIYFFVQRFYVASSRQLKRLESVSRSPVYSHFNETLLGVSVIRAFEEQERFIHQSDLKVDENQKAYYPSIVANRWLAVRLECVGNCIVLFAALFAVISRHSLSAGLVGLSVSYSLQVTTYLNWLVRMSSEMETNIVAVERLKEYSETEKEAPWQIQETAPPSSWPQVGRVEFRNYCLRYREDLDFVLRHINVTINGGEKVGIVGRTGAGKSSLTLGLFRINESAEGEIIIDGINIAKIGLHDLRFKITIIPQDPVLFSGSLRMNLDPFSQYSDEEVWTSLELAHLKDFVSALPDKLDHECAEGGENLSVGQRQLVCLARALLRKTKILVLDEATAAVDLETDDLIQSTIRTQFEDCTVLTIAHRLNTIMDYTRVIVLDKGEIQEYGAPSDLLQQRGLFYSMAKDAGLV
Outline: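 MCF-7/VP cells in RPMI 1640 with 10% FBS. Modulator at 10 μg/mL tested with or without 1 nM vincristine for 48 h, in triplicate. Sulforhodamine B read-out at 570 nm. Score = % survival without vincristine / % survival with vincristine; a score above 1.0 indicates chemosensitization.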

[2] = biological target: T1, ATP-dependent translocase ABCB1 (Homo sapiens, UniProt P08183); experiment: Pgp antagonism was determined percentage of NCI/ADR cells surviving in the absence of vinblastine/percentage of NCI/ADR cells surviving in the presence of vinblastine; assay type: functional, cell-based
T1 sequence (P08183 whole entry): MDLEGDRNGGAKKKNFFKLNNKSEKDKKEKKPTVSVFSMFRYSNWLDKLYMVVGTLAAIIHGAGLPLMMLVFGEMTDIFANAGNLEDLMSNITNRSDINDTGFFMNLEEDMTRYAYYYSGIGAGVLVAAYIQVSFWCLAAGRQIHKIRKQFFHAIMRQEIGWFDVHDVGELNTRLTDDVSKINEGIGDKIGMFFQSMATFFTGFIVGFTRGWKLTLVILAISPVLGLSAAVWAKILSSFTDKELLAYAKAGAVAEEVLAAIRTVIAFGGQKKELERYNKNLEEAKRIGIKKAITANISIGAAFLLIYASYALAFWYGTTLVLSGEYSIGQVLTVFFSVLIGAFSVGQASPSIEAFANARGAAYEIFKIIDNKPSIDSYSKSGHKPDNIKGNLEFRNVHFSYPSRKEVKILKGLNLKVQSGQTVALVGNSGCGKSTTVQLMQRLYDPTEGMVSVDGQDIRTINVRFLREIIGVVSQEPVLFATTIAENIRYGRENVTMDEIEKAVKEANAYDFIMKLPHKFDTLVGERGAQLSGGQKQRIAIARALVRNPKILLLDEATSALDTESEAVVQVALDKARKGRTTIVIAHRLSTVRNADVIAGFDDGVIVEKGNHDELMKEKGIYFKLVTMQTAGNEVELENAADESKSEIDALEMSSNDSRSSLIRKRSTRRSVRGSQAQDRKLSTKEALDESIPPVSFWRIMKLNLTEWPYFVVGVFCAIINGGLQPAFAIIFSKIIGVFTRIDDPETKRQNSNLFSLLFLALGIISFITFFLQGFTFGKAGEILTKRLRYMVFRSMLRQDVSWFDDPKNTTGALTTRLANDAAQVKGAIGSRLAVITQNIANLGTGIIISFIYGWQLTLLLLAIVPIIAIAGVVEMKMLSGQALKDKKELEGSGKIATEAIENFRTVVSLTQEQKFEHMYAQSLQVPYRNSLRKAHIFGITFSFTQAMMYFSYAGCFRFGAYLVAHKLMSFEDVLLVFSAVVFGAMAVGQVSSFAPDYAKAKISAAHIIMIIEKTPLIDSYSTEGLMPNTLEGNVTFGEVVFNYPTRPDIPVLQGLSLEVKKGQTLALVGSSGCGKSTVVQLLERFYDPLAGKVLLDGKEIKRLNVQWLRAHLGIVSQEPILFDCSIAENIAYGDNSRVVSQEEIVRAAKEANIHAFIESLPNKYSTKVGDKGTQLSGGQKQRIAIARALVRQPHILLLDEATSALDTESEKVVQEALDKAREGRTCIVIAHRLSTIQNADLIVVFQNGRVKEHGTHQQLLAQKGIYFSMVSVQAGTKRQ
Outline: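 Modulator at 10 μg/mL tested with or without 50 nM vinblastine for 48 h, in triplicate. Survival read by sulforhodamine B at 570 nm against ethanol (1%) controls. Score = % survival without vinblastine / % survival with vinblastine.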

MCF7 = experiment: Toxicity was determined against of MCF-7 cells at a dose of 10 ug/mL; assay type: cell-based; conditions: human
Outline: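 Drug-sensitive MCF-7 cells exposed to 10 μg/mL compound for 48 h, in triplicate, with 1% ethanol solvent controls. Percentage of cells killed = percentage decrease in sulforhodamine B binding (570 nm) relative to control cultures.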

[3] = Ratio of the Pgp to that of MRP1 was determined; assay type: functional
MCF-7 (Homo sapiens) = experiment: Toxicity against MCF-7 cells
[4] = biological target: T1, ATP-dependent translocase ABCB1; experiment: Compound was evaluated for broad range of antagonistic activity against P-glycoprotein (Pgp) value expressed as IC20; assay type: functional
[5] = Compound was evaluated for broad range of antagonistic activity against multi drug resistance-related protein (MRP) value expressed as IC20; assay type: functional; parameters: unit not given here
Mus musculus [6] = experiment: In vivo tumor growth inhibition in mice when […] at a day 1; assay type: functional
Outline: (§1)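 Balb/c female mice, 6–8 weeks old, with 10^6 JC murine mammary adenocarcinoma cells injected subcutaneously in the right hind quarter. Treatment began once tumors were palpable (day 1), five mice per group. Dosing on days 1, 5 and 9: 100 mg/kg i.p. PGP-4008·HCl with or without 5 mg/kg doxorubicin. Caliper volumes calculated as (L×W²)/2 through day 15; unpaired t-test with Welch correction.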

Mus musculus [7] = experiment: In vivo tumor growth inhibition in mice when […] at a day 15; assay type: functional; outline: as §1
Mus musculus [8] = experiment: In vivo tumor growth inhibition in mice when administered […] at a day 9; assay type: functional; outline: as §1
Mus musculus [9] = experiment: In vivo tumor growth inhibition in mice when administered […] at a day 12; assay type: functional; outline: as §1
Mus musculus [10] = experiment: In vivo tumor growth inhibition in mice when administered subcutaneously at a day 5; assay type: functional; conditions: in the assay text read “intraperitoneally” for “subcutaneously”; outline: as §1

| SMILES | Ratio [1] | Ratio [2] | Toxicity (MCF7) | Ratio [3] | further results |
| --- | --- | --- | --- | --- | --- |
| Cc1ccc2c(N)c3c(nc2c1)N(Cc1ccccc1)CC3 | 1.7 and 1 | 1.6 and 0.7 | 77% and 98% | 0.9 and 0.7 |  |
| CC(C)NCC(=O)Nc1c2c(nc3ccccc13)N(C)CC2 | 1.4 | 1.8 | 39% | 1.3 |  |
| CN1CCN(CC(=O)Nc2c3c(nc4ccccc24)N(Cc2ccccc2)CC3)CC1 | 1.1 | 7.5 | 21% | 6.8 |  |
| Fc1ccc(CNc2c3c(nc4ccccc24)N(Cc2ccccc2)CC3)cc1 |  |  |  |  | Toxicity (MCF-7 (Homo sapiens)): > 65 µM; Activity [4]: 1.3; Activity [5]: 0.7 |
| Nc1c2c(nc3cc(Br)ccc13)N(Cc1ccccc1)CC2 | 1.3 | 1.7 | 94% | 1.3 |  |
| COc1cc(CNc2c3c(nc4ccccc24)N(Cc2ccccc2)CC3)cc(OC)c1 |  |  |  |  | Toxicity (MCF-7 (Homo sapiens)): 47 µM; Activity [4]: 1.4; Activity [5]: 0.9 |
| CN1CCc2c1nc1ccccc1c2NC(=O)C12CC3CC(CC(C3)C1)C2 | 0.9 | 4.7 | 29% | 5.2 |  |
| COc1cccc2c1C(=O)c1c(O)c3c(c(O)c1C2=O)C[C@@](O)(C(=O)CO)C[C@@H]3O[C@H]1C[C@H](N)[C@H](O)[C@H](C)O1 [DOXORUBICIN] |  |  |  |  | Tumor volume (Mus musculus [6]): 430 mm**3; Tumor volume (Mus musculus [7]): 1680 mm**3; Tumor volume (Mus musculus [8]): 860 mm**3; Tumor volume (Mus musculus [9]): 1210 mm**3; Tumor volume (Mus musculus [10]): 520 mm**3 |
| Cc1cc(C)c2c(N)c3c(nc2c1)N(Cc1ccccc1)CC3 | 1.4 | 3.6 | 49% | 2.6 |  |
| O=C(Nc1c2c(nc3ccccc13)N(Cc1ccccc1)CC2)c1c(F)ccc(F)c1F |  |  |  |  | Toxicity (MCF-7 (Homo sapiens)): > 58 µM; Activity [4]: 3.1; Activity [5]: 1 |
| CCCCN(CCCC)CC(=O)Nc1c2c(nc3ccccc13)N(C)CC2 | 1.3 | 4.2 | 50% | 3.2 |  |
| CCC(=O)Nc1c2c(nc3ccccc13)N(C)CC2 |  |  |  | 1.6 |  |
| O=C(Nc1c2c(nc3ccccc13)N(Cc1cccc(Cl)c1)CC2)C12CC3CC(CC(C3)C1)C2 | 1.2 | 1.2 | 33% | 1 |  |
| Nc1c2c(nc3cc(Br)ccc13)N(C1CCCCC1)CC2 | 1 | 1 | 99% | 1 |  |
| Nc1c2c(nc3ccccc13)N(C1CCCCC1)CC2 | 0.6 | 0.8 | 97% | 1.3 |  |
| CCN(CC)CC(=O)Nc1c2c(nc3ccccc13)N(C)CC2 | 1.2 | 6 | 30% | 5 |  |
| Cc1ccc2nc3c(c(N)c2c1)CCN3Cc1ccccc1 | 1.2 | 1.5 | 81% | 1.3 |  |
| CC(C)(C)c1cc(CCC(=O)Nc2c3c(nc4ccccc24)N(Cc2ccccc2)CC3)cc(C(C)(C)C)c1O | 1.2 | 13.2 | 50% | 11 |  |
| Nc1c2c(nc3ccccc13)N(Cc1ccccc1)CC2 | 1 | 3.1 | 47% | 3.1 | Toxicity (MCF-7 (Homo sapiens)): 6.2 µM; Activity [4]: 1; Activity [5]: 1 |

| SMILES | Ratio [1] | Ratio [2] | Toxicity (MCF7) | Ratio [3] | further results |
| --- | --- | --- | --- | --- | --- |
| CC(C)NCC(=O)Nc1c2c(nc3ccccc13)N(Cc1ccccc1)CC2 | 1 | 13 | 45% | 13 |  |
| CN1CCc2c1nc1ccccc1c2NC(=O)CNC(C)(C)C | 1.2 | 3.2 | 28% | 2.7 |  |
| CN1CCc2c1nc1ccccc1c2NC(=O)CNCCc1ccc(O)cc1 | 1.4 | 1.7 | 21% | 1.2 |  |
| Nc1c2c(nc3ccccc13)N(c1ccccc1)CC2 | 1.1 | 2.7 | 52% | 2.5 |  |
| CCOC(=O)CNc1c2c(nc3ccccc13)N(Cc1ccccc1)CC2 |  |  |  |  | Toxicity (MCF-7 (Homo sapiens)): 33 µM; Activity [4]: 0.9; Activity [5]: 0.9 |
| CCN(CC)CC(=O)Nc1c2c(nc3ccccc13)N(Cc1ccccc1)CC2 | 1 | 15 | 14% | 15 |  |
| CN1CCc2c1nc1ccccc1c2/N=C(/c1ccccc1)N1CCCCC1 | 1 | 2.4 | 58% | 2.4 |  |
| Fc1cccc(CNc2c3c(nc4ccccc24)N(Cc2ccccc2)CC3)c1 |  |  |  |  | Toxicity (MCF-7 (Homo sapiens)): > 65 µM; Activity [4]: 1.2; Activity [5]: 0.7 |
| O=C(Nc1c2c(nc3ccccc13)N(Cc1ccccc1)CC2)c1c(F)cccc1C(F)(F)F |  |  |  |  | Toxicity (MCF-7 (Homo sapiens)): 13 µM; Activity [4]: 2.5; Activity [5]: 0.9 |
| CCCCN1CCc2c1nc1cc(Br)ccc1c2N | 1 | 1.1 | 98% | 1.1 |  |
| O=C(Nc1c2c(nc3ccccc13)N(Cc1ccccc1)CC2)c1ccc(F)c(C(F)(F)F)c1 |  |  |  |  | Toxicity (MCF-7 (Homo sapiens)): 19 µM; Activity [4]: 4.9; Activity [5]: 0.9 |
| CC(C)(C)NCC(=O)Nc1c2c(nc3ccccc13)N(Cc1ccccc1)CC2 | 0.9 | 12 | 29% | 13 |  |
| CN1CCc2c1nc1cc(Br)ccc1c2N | 1.6 | 1.3 | 94% | 0.8 |  |
| CN1CCc2c1nc1ccccc1c2NC(=O)Cc1ccccc1 |  |  |  | 5.6 |  |
| CN1CCc2c1nc1ccccc1c2NC(=O)CCc1cc(C(C)(C)C)c(O)c(C(C)(C)C)c1 | 1 | 1 | 99% | 1 |  |
| CN1CCc2c1nc1ccccc1c2NC(=O)CN1CCCCC1 | 1.2 | 4.1 | 51% | 3.4 |  |
| O=C(CN1CCCCC1)Nc1c2c(nc3ccccc13)N(Cc1ccccc1)CC2 | 1.1 | 18 | 0% | 16 | Toxicity (MCF-7 (Homo sapiens)): 14 µM; Activity [4]: 9; Activity [5]: 1 |
| COc1cccc2c1C(=O)c1c(O)c3c(c(O)c1C2=O)C[C@@](O)(C(=O)CO)C[C@@H]3O[C@H]1C[C@H](N)[C@H](O)[C@H](C)O1.O=C(Cc1ccccc1)Nc1c2c(nc3ccccc13)N(Cc1ccccc1)CC2 |  |  |  |  | Tumor volume (Mus musculus [6]): 390 mm**3; Tumor volume (Mus musculus [7]): 670 mm**3; Tumor volume (Mus musculus [8]): 520 mm**3; Tumor volume (Mus musculus [9]): 560 mm**3; Tumor volume (Mus musculus [10]): 470 mm**3 |
